Test results reported in ChEMBL document CHEMBL2062362, “Bioactive 3,4-seco-Triterpenoids from the Fruits of Acanthopanax sessiliflorus” (J Nat Prod, 2012).

Key:
HeLa = assay: Cytotoxicity against human HeLa cells by MTT assay; format: functional, cell-based
SK-OV-3 = assay: Cytotoxicity against human SKOV3 cells by MTT assay; format: functional, cell-based
HepG2 = assay: Cytotoxicity against human HepG2 cells by MTT assay; format: functional, cell-based
MCF7 = assay: Cytotoxicity against human MCF7 cells by MTT assay; format: functional, cell-based
RAW264.7 = assay: Antiinflammatory activity in mouse RAW264.7 cells assessed as inhibition of LPS-stimulated NO production pretreated for 30 mins before LPS challenge measured after 24 hrs by Griess reagent
SK-BR-3 = assay: Cytotoxicity against human SKBR3 cells by MTT assay; format: functional, cell-based
SK-MEL-5 = assay: Cytotoxicity against human SK-MEL-5 cells by MTT assay; format: functional, cell-based
HCT-116 = assay: Cytotoxicity against human HCT116 cells by MTT assay; format: functional, cell-based
[1] = Cytotoxicity against mouse RAW264.7 cells assessed as cell viability after 24 hrs by MTT assay; format: cell-based; design: concentration or dose not given beside the values; conditions: read-out: Activity
Outline: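 The same LPS-stimulated RAW 264.7 cultures (1 × 10⁴ cells/well) were pretreated with samples for 30 min, then given LPS at 1 μg/mL for 24 h. Viability was assessed by MTT reduction and expressed as a percentage of the LPS-only group. Data are means ± SD of three independent experiments.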

Row | IC50 (RAW264.7) [µM] | SMILES | IC50 (HeLa) [µM] | IC50 (SK-OV-3) [µM] | IC50 (HepG2) [µM] | IC50 (MCF7) [µM] | IC50 (SK-BR-3) [µM] | IC50 (SK-MEL-5) [µM] | IC50 (HCT-116) [µM] | viability at 24 h [1] [%]
1 | > 50 | C=C(C)[C@@H]1C[C@H](O)[C@]2(C(=O)O[C@@H]3O[C@H](CO)[C@@H](O)[C@H](O)[C@H]3O)CC[C@]3(C)[C@H](C[C@H]4OC(=O)C[C@@H](O)[C@]5(C)[C@@H]4[C@@]3(C)CC[C@H]5C(=C)C)[C@@H]12 [ACANTHOSESSILIOSIDE F] | > 10 | > 10 | > 10 | > 10 | > 10 | > 10 | > 10 | 
2 | > 50 | C=C(C)[C@@H]1C[C@H](O)[C@]2(C(=O)O)CC[C@]3(C)[C@H](C[C@H]4OC(=O)C[C@@H](O)[C@]5(C)[C@@H]4[C@@]3(C)CC[C@H]5C(=C)C)[C@@H]12 | > 10 | > 10 | > 10 | > 10 | > 10 | > 10 | > 10 | 
3 | > 50 | C=C(C)[C@@H]1C[C@H](O)[C@]2(C(=O)O)CC[C@]3(C)[C@H](C[C@@H](O)[C@@H]4[C@@]5(C)[C@@H](CC(=O)O)OC(C)(C)[C@@H]5CC[C@]43C)[C@@H]12 | > 10 | > 10 | > 10 | > 10 | > 10 | > 10 | > 10 | 
4 | 20.6 | C=C(C)[C@@H]1CC[C@]2(C(=O)O[C@@H]3O[C@H](CO)[C@@H](O)[C@H](O)[C@H]3O)CC[C@]3(C)[C@H](C[C@@H](O)[C@@H]4[C@@]5(C)[C@@H](CC(=O)OC)OC(C)(C)[C@@H]5CC[C@]43C)[C@@H]12 [ACANTHOSESSILIOSIDE B] | > 10 | > 10 | > 10 | > 10 | > 10 | > 10 | > 10 | 93
5 | > 50 | C=C(C)[C@@H]1CC[C@]2(C(=O)O[C@@H]3O[C@H](CO[C@@H]4O[C@H](CO)[C@@H](O)[C@H](O)[C@H]4O)[C@@H](O)[C@H](O)[C@H]3O)CC[C@]3(C)[C@H](C[C@H]4OC(=O)C[C@@H](O)[C@]5(C)[C@@H]4[C@@]3(C)CC[C@H]5C(=C)C)[C@@H]12 | > 10 | > 10 | > 10 | > 10 | > 10 | > 10 | > 10 | 
6 |  | CC(=O)O[C@H]1C(=O)[C@@]2(C)[C@H]([C@H](OC(=O)c3ccccc3)[C@]3(O)C[C@H](OC(=O)[C@H](O)[C@@H](NC(=O)c4ccccc4)c4ccccc4)C(C)=C1C3(C)C)[C@]1(OC(C)=O)CO[C@@H]1C[C@@H]2O [PACLITAXEL] |  | 0.4 |  | 0.9 | 0.11 | 0.15 | 0.05 | 
7 | 11.3 | C=C(C)[C@@H]1C[C@H](O)[C@]2(C(=O)O)CC[C@]3(C)[C@H](CC[C@@H]4[C@@](C)(CCC(=O)OC)[C@H](C(=C)C)CC[C@]43C)[C@@H]12 [ACANTHOSESSILIGENIN I] | > 10 | > 10 | > 10 | > 10 | > 10 | > 10 | > 10 | 88.8
8 | > 50 | C=C(C)[C@@H]1C[C@H](O)[C@]2(C(=O)O[C@@H]3O[C@H](CO)[C@@H](O)[C@H](O)[C@H]3O)CC[C@]3(C)[C@H](C[C@@H](O)[C@@H]4[C@@]5(C)[C@@H](CC(=O)OC)OC(C)(C)[C@@H]5CC[C@]43C)[C@@H]12 [ACANTHOSESSILIOSIDE C] | > 10 | > 10 | > 10 | > 10 | > 10 | > 10 | > 10 | 
9 | 11.9 | C=C(C)[C@@H]1CC[C@]2(C(=O)O)CC[C@]3(C)[C@H](CC[C@@H]4[C@@]5(C)[C@@H](CC(=O)O[C@@H]6O[C@H](CO)[C@@H](O)[C@H](O)[C@H]6O)OC(C)(C)[C@@H]5CC[C@]43C)[C@@H]12 [ACANTHOSESSILIOSIDE D] | > 10 | > 10 | > 10 | > 10 | > 10 | > 10 | > 10 | 95.2
10 | > 50 | C=C(C)[C@@H]1C[C@H](O)[C@]2(C(=O)O[C@@H]3O[C@H](CO[C@@H]4O[C@H](CO)[C@@H](O[C@@H]5O[C@@H](C)[C@H](O)[C@@H](O)[C@H]5O)[C@H](O)[C@H]4O)[C@@H](O)[C@H](O)[C@H]3O)CC[C@]3(C)[C@H](C[C@H]4OC(=O)C[C@@H](O)[C@]5(C)[C@@H]4[C@@]3(C)CC[C@H]5C(=C)C)[C@@H]12 | > 10 | > 10 | > 10 | > 10 | > 10 | > 10 | > 10 | 
11 | > 50 | C=C(C)[C@@H]1C[C@H](O)[C@]2(C(=O)O[C@@H]3O[C@H](CO)[C@@H](O)[C@H](O)[C@H]3O)CC[C@]3(C)[C@H](CC[C@@H]4[C@@]5(C)[C@@H](CC(=O)O)OC(C)(C)[C@@H]5CC[C@]43C)[C@@H]12 [ACANTHOSESSILIOSIDE E] | > 10 | > 10 | > 10 | > 10 | > 10 | > 10 | > 10 | 
12 | 47 | C=C(C)[C@@H]1CC[C@]2(C(=O)O)CC[C@]3(C)[C@H](C[C@@H](O)[C@@H]4[C@@]5(C)[C@@H](CC(=O)OC)OC(C)(C)[C@@H]5CC[C@]43C)[C@@H]12 [ACANTHOSESSILIGENIN II] | > 10 | > 10 | > 10 | > 10 | > 10 | > 10 | > 10 | 91.1
13 | 18.3 | C=C(C)[C@@H]1CC[C@]2(C(=O)O[C@@H]3O[C@H](CO)[C@@H](O)[C@H](O)[C@H]3O)CC[C@]3(C)[C@H](CC[C@@H]4[C@@](C)(CCC(=O)O)[C@H](C(=C)C)CC[C@]43C)[C@@H]12 [ACANTHOSESSILIOSIDE A] | > 10 | > 10 | > 10 | > 10 | > 10 | > 10 | > 10 | 93.5

Row | SMILES | IC50 (RAW264.7) [µM] | IC50 (HeLa) [µM] | IC50 (SK-OV-3) [µM] | IC50 (HepG2) [µM] | IC50 (MCF7) [µM] | IC50 (SK-BR-3) [µM] | IC50 (SK-MEL-5) [µM] | IC50 (HCT-116) [µM] | viability at 24 h [1] [%]
14 | C=C(C)[C@@H]1CC[C@]2(C(=O)O[C@@H]3O[C@H](CO[C@@H]4O[C@H](CO)[C@@H](O[C@@H]5O[C@@H](C)[C@H](O)[C@@H](O)[C@H]5O)[C@H](O)[C@H]4O)[C@@H](O)[C@H](O)[C@H]3O)CC[C@]3(C)[C@H](C[C@H]4OC(=O)C[C@@H](O)[C@]5(C)[C@@H]4[C@@]3(C)CC[C@H]5C(=C)C)[C@@H]12 [CHIISANOSIDE] | > 50 | > 10 | < 10 | > 10 | < 10 | < 10 | < 10 | < 10 | 
15 | N=C(N)NN [PIMAGEDINE] | 6.5 |  |  |  |  |  |  |  | 84.6
